According to ChEMBL document CHEMBL5038578, “Design, Synthesis, and Biological Evaluation of Peptidomimetic Aldehydes as Broad-Spectrum Inhibitors against Enterovirus and SARS-CoV-2” (J Med Chem, 2022):

Experiments:
[1] = Inhibition of Human enterovirus 71 3C-like protease expressed in Escherichia coli BL21 (DE3) cells using Dacyl-KTSAVLQSGFRKMEEdans as fluorogenic substrate incubated for 10 mins by FRET assay; set-up: species or system Enterovirus A71
Procedure, shortened: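 EV71 3Cpro expressed with N-terminal His-SUMO2 tag, tag cut by SENP2, then purified on Ni-NTA, Q-Sepharose and Superdex200. Enzyme at 5 μM final, preincubated 10 min with serial compound dilutions in 25 mM Tris pH 8.0, 150 mM NaCl, 10% glycerol. Fluorescence read at ex 340/em 490 nm. IC50 (mean ± SD, ≥3 experiments) by nonlinear regression.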

[2] = Cytotoxicity against human RD cells assessed as reduction in cell viability measured after 4 days by MTS/PMS assay; type: toxicity, cell-based; conditions: time 4 day
[3] = tested on: Enterovirus A71; experiment: Antiviral activity against Human enterovirus 71 BrCr infected in human RD cells assessed as reduction in virus-induced cytopathic effect incubated for 4 days by MTS/PMS assay; type: functional, organism-based; conditions: Enterovirus A, 96 h
Procedure, shortened: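 RD cells (2.5 × 10^4/well) adhered overnight, then infected with EV71 BrCr and given serial compound dilutions. Incubated 4 days, until full CPE in virus controls. Viability by MTS/PMS, absorbance at 498 nm after 1–2 h at 37 °C. Normalised to infected and uninfected untreated controls; EC50 by curve fitting.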

[4] = Inhibition of SARS-CoV2 3C-like protease expressed in Escherichia coli BL21 (DE3) cells using Mca-AVLQSGFR-Lys(Dnp)-Lys-NH2 as fluorogenic substrate incubated for 10 mins by FRET assay; set-up: species or system Severe acute respiratory syndrome coronavirus 2
[5] = tested on: SARS-CoV-2; experiment: Antiviral activity against SARS Cov-2 infected in Vero E6 cells assessed as reduction in viral RNA replication measured 24 hrs post infection by qRT-PCR analysis; type: functional, organism-based; conditions: Severe acute respiratory syndrome coronavirus 2, Vero C1008, 24 h
[6] = Cytotoxicity against African green monkey Vero E6 cells assessed as reduction in cell viability incubated for 24 hrs by CCK8 assay; type: toxicity, cell-based, Vero C1008; conditions: chlorocebus sabaeus
Procedure, shortened: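 Vero E6 cells (2 × 10^4/well) exposed to graded compound concentrations for 24 h. Relative surviving cell number measured by CCK-8.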

[7] = tested on: Coxsackievirus A21; experiment: Antiviral activity against Human coxsackievirus A21 infected in HeLa cells assessed as reduction in virus-induced cytopathic effect incubated for 3 days by MTS/PMS assay; type: functional, organism-based; conditions: Enterovirus C, 72 h
[8] = tested on: rhinovirus B14; experiment: Antiviral activity against wild type Human rhinovirus B14 infected in HeLa cells assessed as reduction in virus-induced cytopathic effect incubated for 3 days by MTS/PMS assay; type: functional, organism-based; conditions: Rhinovirus B, 72 h
[9] = tested on: rhinovirus A2; experiment: Antiviral activity against wild type Rhinovirus-A02 infected in HeLa cells assessed as reduction in virus-induced cytopathic effect incubated for 3 days by MTS/PMS assay; type: functional, cell-based; conditions: Rhinovirus A, 72 h
[10] = tested on: enterovirus D68; experiment: Antiviral activity against Human enterovirus 68 infected in HeLa cells assessed as reduction in virus-induced cytopathic effect incubated for 4 days by MTS/PMS assay; type: functional, organism-based; conditions: Enterovirus D, 96 h
[11] = tested on: Coxsackievirus B3; experiment: Antiviral activity against Human coxsackievirus B3 infected in Vero cells assessed as reduction in plaque formation treated 2 hrs post viral infection and measured 3 to 4 days post-infection by Giemsa staining based plaque reduction assay; type: functional, organism-based; conditions: Enterovirus B

With `O=C[C@H](C[C@@H]1CCNC1=O)NC(=O)[C@H](Cc1ccccc1)NC(=O)c1ccc2[nH]ccc2c1` the IC50 [1] was 3.83 µM, the CC50 at 96 h [2] was > 100 µM and the EC50 [3] was 0.69 µM.

For `O=C(/C=C/c1ccccc1)N[C@@H](Cc1ccccc1)C(=O)N[C@H](/C=C/C(=O)OCc1ccccc1)C[C@@H]1CCNC1=O`, the IC50 [1] was 2.06 µM, the CC50 at 96 h [2] was > 100 µM and the EC50 [3] was 3.1 µM.

In the case of `O=C[C@H](C[C@@H]1CCNC1=O)NC(=O)[C@H](Cc1ccccc1)NC(=O)c1ccc2ccccc2n1`, the IC50 [1] is reported as 13 µM, the IC50 [4] is reported as 0.14 µM and the CC50 at 96 h [2] is reported as > 100 µM. It also gave an EC50 [5] of 0.43 µM, an EC50 [3] of 0.12 µM and a CC50 at 24 h [6] of 627 µM.

In the case of `O=C[C@H](C[C@@H]1CCNC1=O)NC(=O)[C@H](Cc1ccccc1)NC(=O)c1ccc2c(c1)OCO2`, the IC50 [1] is reported as 1.47 µM, the IC50 [4] is reported as 0.078 µM and the CC50 at 96 h [2] is reported as > 100 µM. The EC50 [5] was 1.35 µM, the EC50 [3] was 0.22 µM and the CC50 at 24 h [6] was > 1000 µM.

With `CC(C)[C@H](NC(=O)c1cc2ccccc2o1)C(=O)N[C@@H](Cc1ccccc1)C(=O)N[C@H](C=O)C[C@@H]1CCNC1=O` the IC50 [1] was 2.43 µM, the IC50 [4] was 0.067 µM and the CC50 at 96 h [2] was > 100 µM. The EC50 [5] was 5.62 µM, the EC50 [3] was 0.096 µM and the CC50 at 24 h [6] was > 1000 µM.

`O=C[C@H](C[C@@H]1CCNC1=O)NC(=O)[C@H](Cc1ccccc1)NC(=O)c1ccc2ccc(Br)cc2n1` gave an IC50 [1] of 3.22 µM, an IC50 [4] of 0.24 µM and a CC50 at 96 h [2] of 46.2 µM. For the same molecule, the EC50 [5] was 0.35 µM, the EC50 [3] was 0.094 µM and the CC50 at 24 h [6] was 823 µM.

For `O=C[C@H](C[C@@H]1CCNC1=O)NC(=O)[C@H](Cc1ccccc1)NC(=O)c1ccc2occc2c1`, the IC50 [1] was 2.37 µM, the IC50 [4] was 0.059 µM and the CC50 at 96 h [2] was > 100 µM. For the same molecule, the EC50 [5] was 0.76 µM, the EC50 [3] was 0.29 µM and the CC50 at 24 h [6] was > 1000 µM.

For `O=C[C@H](C[C@@H]1CCNC1=O)NC(=O)[C@H](Cc1ccccc1)NC(=O)c1cc2ccccc2o1`, the IC50 [1] was 2.44 µM, the IC50 [4] was 0.08 µM and the CC50 at 96 h [2] was > 100 µM. The EC50 [5] was 0.49 µM, the EC50 [3] was 0.093 µM and the CC50 at 24 h [6] was > 1000 µM.

For `CC(C)[C@H](NC(=O)c1cc2ccccc2[nH]1)C(=O)N[C@@H](Cc1ccccc1)C(=O)N[C@H](C=O)C[C@@H]1CCNC1=O`, the IC50 [1] was 4.16 µM, the IC50 [4] was 0.068 µM and the CC50 at 96 h [2] was 72.5 µM. It also gave an EC50 [5] of 4.22 µM, an EC50 [3] of 0.12 µM and an EC50 [7] of 0.51 µM. For the same molecule, the CC50 at 24 h [6] was > 1000 µM, the EC50 [8] was 0.98 µM and the EC50 [9] was 1.02 µM. The EC50 [10] was 0.26 µM and the EC50 [11] was 9.15 µM.

In the case of `Cc1cc(C(=O)N[C@H](C(=O)N[C@@H](Cc2ccccc2)C(=O)N[C@H](C=O)C[C@@H]2CCNC2=O)C(C)C)no1`, the IC50 [1] is reported as 6.73 µM, the IC50 [4] is reported as 0.067 µM and the CC50 at 96 h [2] is reported as > 100 µM. For the same molecule, the EC50 [5] was > 2 µM, the EC50 [3] was 0.09 µM and the CC50 at 24 h [6] was > 1000 µM.

In the case of `O=C[C@H](C[C@@H]1CCNC1=O)NC(=O)[C@H](Cc1ccccc1)NC(=O)c1cnc2ccccc2n1`, the IC50 [1] is reported as 3.6 µM, the CC50 at 96 h [2] is reported as > 100 µM and the EC50 [3] is reported as 0.14 µM.

For `CC(C)[C@H](NC(=O)c1ccc2c(c1)OCCO2)C(=O)N[C@@H](Cc1ccccc1)C(=O)N[C@H](C=O)C[C@@H]1CCNC1=O`, the IC50 [1] was 4.04 µM, the CC50 at 96 h [2] was > 100 µM and the EC50 [3] was 0.44 µM.
